# Assay results reported in ChEMBL document CHEMBL4270650, “Discovery of novel human inosine 5'-monophosphate dehydrogenase 2 (hIMPDH2) inhibitors as potential anticancer agents” (Eur J Med Chem, 2018).
# Where a name gives a salt, the structure may show the parent alone. The source made the active and inactive calls. The rule behind the calls is not given here.
# Experiments:
# [1] = target: T1, Inosine-5'-monophosphate dehydrogenase 2 (Homo sapiens, UniProt P12268); test: Inhibition of human IMPDH2 using IMP at 10 uM as substrate in presence of NAD+ after 30 mins relative to control
# Method in brief: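 Purchased purified hIMPDH2, 0.15 mU/well, in 100 mM Tris-HCl pH 8.6, 100 mM KCl, 5 mM DTT and 4% v/v DMSO. Started with 0.2 mM IMP plus 0.2 mM NAD+ and run 30 min at 37 °C. NADH read at 340 nm. Screen at 10 µM gave % inhibition.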
# [2] = Cytotoxicity against mouse NIH/3T3 cells assessed as cell viability at 100 uM after 48 hrs by MTT assay relative to control; type: cell-based, NIH3T3; conditions: read-out: Activity
# Method in brief: (§1)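 NIH-3T3 mouse embryonic fibroblasts grown in DMEM with 10% FBS and penicillin-streptomycin at 37 °C, 5% CO2. Seeded at 10,000 cells/well and dosed after 24 hr, DMSO vehicle, triplicate wells. After 48 hr exposure, MTT (5 mg/mL) added for 4 hr and formazan dissolved in DMSO. Absorbance read at 540/630 nm. Viability expressed as % of control, mean ± SD.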
# MDA-MB-231 [3] = test: Cytotoxicity against human MDA-MB-231 cells assessed as reduction in cell viability after 48 hrs by MTT assay; type: functional, cell-based; conditions: MDA-MB-231, 48 h
# Method in brief: (§2)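 Cells grown in DMEM with 10% FBS and penicillin-streptomycin at 37 °C, 5% CO2. Seeded at 10,000 (MDA-MB-231), 8,000 (DU145) or 5,000 (U87 MG) cells/well. Treated 24 hr later with 0.01–100 µM, each dilution in triplicate, DMSO vehicle. After 48 hr, MTT (5 mg/mL) for 4 hr, formazan dissolved in DMSO. Absorbance read at 540 nm with 630 nm background. IC50 taken from mean of triplicate readings.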
# DU-145 [4] = test: Cytotoxicity against human DU145 cells assessed as reduction in cell viability after 48 hrs by MTT assay; type: functional, cell-based; conditions: DU-145, 48 h; method in brief: as §2
# U-87 MG [5] = test: Cytotoxicity against human U87MG cells assessed as reduction in cell viability after 48 hrs by MTT assay; type: functional, cell-based, U-87MG ATCC; method in brief: as §2
# [6] = Cytotoxicity against mouse NIH/3T3 cells assessed as cell viability at 10 uM after 48 hrs by MTT assay relative to control; type: cell-based, NIH3T3; conditions: read-out: Activity; method in brief: as §1
# [7] = target: T1, Inosine-5'-monophosphate dehydrogenase 2; test: Inhibition of human IMPDH2 using IMP as substrate in presence of NAD+ after 30 mins
# Method in brief: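 Purchased purified hIMPDH2, 0.15 mU/well, in 100 mM Tris-HCl pH 8.6, 100 mM KCl, 5 mM DTT and 4% v/v DMSO. Started with 0.2 mM IMP plus 0.2 mM NAD+ and run 30 min at 37 °C. NADH read at 340 nm.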
# [8] = Cytotoxicity against human PBMC assessed as cell viability at 10 uM after 48 hrs by MTT assay relative to control; type: cell-based; conditions: read-out: Activity
# [9] = Octanol-buffer partition coefficient, log D of the compound at pH 7.4 after 2 hrs by HPLC analysis; type: physicochemical
# Method in brief: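 DMSO stock added to pre-saturated 1:1 1-octanol/pH 7.4 buffer and shaken 2 hr at 37 °C, 200 rpm. Phases separated and each quantified by HPLC on a C18 column with isocratic acetonitrile:water 80:20 at 1 mL/min. logD7.4 taken from the octanol-to-buffer concentration ratio.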
# U-87 MG [10] = test: Potency index, ratio of mycophenolic acid IC50 to compound IC50 for cytotoxicity against human U87MG cells; type: functional, U-87MG ATCC
# [11] = Solubility in pH 7.4 sodium phosphate buffer after 2 hrs by HPLC analysis; type: physicochemical; conditions: read-out: -log(solubility) (converted)
# Method in brief: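 DMSO stock diluted 1:100 into 50 mM sodium phosphate, pH 7.4, and shaken 2 hr at 37 °C, 200 rpm. Centrifuged 20 min at 4000 rpm; supernatant diluted 1:1 with acetonitrile and filtered. Quantified by C18 HPLC (acetonitrile:water 80:20, isocratic) against a calibration curve of 0.78–100 µM made in 1:1 buffer/acetonitrile.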
# DU-145 [12] = test: Potency index, ratio of mycophenolic acid IC50 to compound IC50 for cytotoxicity against human DU145 cells; type: functional
# MDA-MB-231 [13] = test: Potency index, ratio of mycophenolic acid IC50 to compound IC50 for cytotoxicity against human MDA-MB-231 cells; type: functional
smiles,measurement,setting,value
COc1ccc(/C=C/C(=O)c2ccc(OCC(=O)Nc3ccc(OC)c(OC)c3)cc2)cc1,inhibition,[1],33.6%
COc1ccc(NC(=O)COc2ccc(C(=O)/C=C/c3ccc(Cl)cc3)cc2)cc1OC,inhibition,[1],30.1%
COc1cccc2c1C(=O)c1c(O)c3c(c(O)c1C2=O)C[C@@](O)(C(=O)CO)C[C@@H]3O[C@H]1C[C@H](N)[C@H](O)[C@H](C)O1 [DOXORUBICIN HYDROCHLORIDE],"viability at 48 h, 100 µM",[2],6.73%
same,IC50,MDA-MB-231 [3],540 nM
same,IC50,DU-145 [4],210 nM
same,IC50,U-87 MG [5],110 nM
same,"viability at 48 h, 10 µM",[6],15.6%
O=C(COc1ccc(C(=O)/C=C/c2ccco2)cc1)Nc1ccc2c(c1)COC2=O,inhibition,[1],57.3%
O=C(COc1ccc(C(=O)/C=C/c2ccc(Cl)cc2)cc1)Nc1ccc2c(c1)COC2=O,inhibition,[1],62.1%
CCOc1ccc(/C=C/C(=O)c2ccc(OCC(=O)Nc3ccc4c(c3)COC4=O)cc2)cc1,inhibition,[1],65.5%
COc1ccc(NC(=O)COc2ccc(C(=O)/C=C/c3ccccc3Cl)cc2)cc1OC,inhibition,[1],25.7%
COc1ccc(/C=C/C(=O)c2ccc(OCC(=O)NCc3ccc4c(c3)OCO4)cc2)cc1,inhibition,[1],inactive
O=C(COc1ccc(C(=O)/C=C/c2ccccc2)cc1)Nc1ccc2c(c1)COC2=O,IC50,[7],790 nM
same,inhibition,[1],79.1%
CCOc1ccc(/C=C/C(=O)c2ccc(OCC(=O)NCc3ccc4c(c3)OCO4)cc2)cc1,inhibition,[1],inactive
COc1cccc(/C=C/C(=O)c2ccc(OCC(=O)Nc3ccc4c(c3)COC4=O)cc2)c1,"viability at 48 h, 100 µM",[2],62.6%
same,IC50,MDA-MB-231 [3],3420 nM
same,IC50,[7],360 nM
same,IC50,DU-145 [4],2550 nM
same,inhibition,[1],91.5%
same,IC50,U-87 MG [5],5750 nM
same,"viability at 48 h, 10 µM",[6],87.1%
CCOc1ccc(/C=C/C(=O)c2ccc(OCC(=O)Nc3ccc(OC)c(OC)c3)cc2)cc1,inhibition,[1],63.5%
CCCCOc1ccc(/C=C/C(=O)c2ccc(OCC(=O)Nc3ccc4c(c3)COC4=O)cc2)cc1,inhibition,[1],57.7%
O=C(COc1ccc(C(=O)/C=C/c2ccc(OCc3ccc(Cl)cc3Cl)cc2)cc1)Nc1ccc2c(c1)COC2=O,inhibition,[1],36.7%
COc1ccc(/C=C/C(=O)c2ccc(OCC(=O)Nc3ccc4c(c3)COC4=O)cc2)cc1,"viability at 48 h, 100 µM",[2],63.7%
same,IC50,MDA-MB-231 [3],3030 nM
same,IC50,[7],660 nM
same,IC50,DU-145 [4],2130 nM
same,inhibition,[1],95.6%
same,"viability at 48 h, 10 µM",[8],86%
same,IC50,U-87 MG [5],4900 nM
same,"viability at 48 h, 10 µM",[6],90.9%
COc1ccc(NC(=O)COc2ccc(C(=O)/C=C/c3ccco3)cc2)cc1OC,inhibition,[1],21.3%
O=C(COc1ccc(C(=O)/C=C/c2ccc(OCc3ccccc3)cc2)cc1)Nc1ccc2c(c1)COC2=O,inhibition,[1],52.2%
O=C(COc1ccc(C(=O)/C=C/c2c(F)cccc2F)cc1)NCc1ccc2c(c1)OCO2,inhibition,[1],inactive
COc1ccc(/C=C/C(=O)c2cccc(OCC(=O)Nc3ccc(OC)c(OC)c3)c2)cc1OC,inhibition,[1],23.3%
COc1cc(/C=C/C(=O)c2ccc(OCC(=O)NCc3ccc4c(c3)OCO4)cc2)cc(OC)c1OC,inhibition,[1],inactive
COc1ccc(NC(=O)COc2ccc(C(=O)/C=C/c3cc(OC)c(OC)c(OC)c3)cc2)cc1OC,inhibition,[1],20.6%
COc1ccc(/C=C/C(=O)c2ccc(OCC(=O)Nc3ccc4c(c3)COC4=O)cc2)cc1OC,inhibition,[1],65.5%
COc1ccc(NC(=O)COc2ccc(C(=O)/C=C/c3c(F)cccc3F)cc2)cc1OC,inhibition,[1],35.9%
COc1cc(/C=C/C(=O)c2cccc(OCC(=O)Nc3ccc4c(c3)COC4=O)c2)cc(OC)c1OC,inhibition,[1],63.7%
COc1ccc(NC(=O)COc2ccc(C(=O)/C=C/c3cccs3)cc2)cc1OC,inhibition,[1],24.5%
COc1cccc(/C=C/C(=O)c2ccc(OCC(=O)Nc3ccc(OC)c(OC)c3)cc2)c1,inhibition,[1],28.8%
O=C(COc1ccc(/C=C/C(=O)c2ccc(F)cc2)cc1)Nc1ccc2c(c1)COC2=O,"viability at 48 h, 100 µM",[2],80.2%
same,IC50,MDA-MB-231 [3],5420 nM
same,IC50,[7],570 nM
same,IC50,DU-145 [4],6880 nM
same,inhibition,[1],87.9%
same,IC50,U-87 MG [5],6050 nM
same,"viability at 48 h, 10 µM",[6],90.3%
O=C(COc1ccc(C(=O)/C=C/c2ccc(OCc3ccc(Cl)cc3)cc2)cc1)Nc1ccc2c(c1)COC2=O,inhibition,[1],39.1%
O=C(COc1ccc(C(=O)/C=C/c2cccs2)cc1)Nc1ccc2c(c1)COC2=O,IC50,[7],4540 nM
same,inhibition,[1],76.3%
COc1cc(/C=C/C(=O)c2ccc(OCC(=O)Nc3ccc4c(c3)COC4=O)cc2)cc(OC)c1OC,IC50,[7],7380 nM
same,inhibition,[1],71.3%
O=C(COc1ccc(C(=O)/C=C/c2ccc([N+](=O)[O-])cc2)cc1)Nc1ccc2c(c1)COC2=O,inhibition,[1],63.2%
O=C(COc1ccc(C(=O)/C=C/c2c(F)cccc2F)cc1)Nc1ccc2c(c1)COC2=O,"viability at 48 h, 100 µM",[2],70.2%
same,IC50,MDA-MB-231 [3],2410 nM
same,IC50,[7],360 nM
same,logD at 2 h,[9],2.99
same,IC50,DU-145 [4],1900 nM
same,inhibition,[1],94.2%
same,Ratio IC50,U-87 MG [10],3
same,solubility at 2 h,[11],1.55 µM
same,"viability at 48 h, 10 µM",[8],77%
same,IC50,U-87 MG [5],3670 nM
same,"viability at 48 h, 10 µM",[6],98.5%
COc1ccc(/C=C/C(=O)c2cccc(OCC(=O)Nc3ccc4c(c3)COC4=O)c2)cc1OC,inhibition,[1],57%
CCCOc1ccc(/C=C/C(=O)c2ccc(OCC(=O)Nc3ccc4c(c3)COC4=O)cc2)cc1,inhibition,[1],60.1%
COc1cc(C(=O)/C=C/c2cc(OC)c(OC)c(OC)c2)ccc1OCC(=O)Nc1ccc2c(c1)COC2=O,inhibition,[1],19.9%
COc1ccc(/C=C/C(=O)c2ccc(OCC(=O)NCc3ccc4c(c3)OCO4)cc2)cc1OC,inhibition,[1],inactive
O=C(COc1cccc(C(=O)/C=C/c2ccccc2)c1)Nc1ccc2c(c1)COC2=O,"viability at 48 h, 100 µM",[2],67.6%
same,IC50,MDA-MB-231 [3],1100 nM
same,IC50,[7],430 nM
same,logD at 2 h,[9],2.79
same,IC50,DU-145 [4],1750 nM
same,inhibition,[1],93.7%
same,solubility at 2 h,[11],1.55 µM
same,Ratio IC50,DU-145 [12],1.7
same,Ratio IC50,MDA-MB-231 [13],4
same,IC50,U-87 MG [5],3970 nM
same,"viability at 48 h, 10 µM",[6],96.7%
COc1c(C)c2c(c(O)c1C/C=C(\C)CCC(=O)O)C(=O)OC2 [MYCOPHENOLIC ACID],"viability at 48 h, 100 µM",[2],40.7%
same,IC50,MDA-MB-231 [3],4380 nM
same,IC50,DU-145 [4],2940 nM
same,"viability at 48 h, 10 µM",[8],63%
same,IC50,U-87 MG [5],10700 nM
same,"viability at 48 h, 10 µM",[6],65.2%
O=C(COc1ccc(C(=O)/C=C/c2ccccc2Cl)cc1)Nc1ccc2c(c1)COC2=O,inhibition,[1],59.5%
